Screening data: PubChem, several laboratories
The list is not random: actives were taken first. Their share in the collection is about 1.8%.
Efflux pump inh: antifungal efflux pump inhibition, Nile Red retention | S. cerevisiae Candida pump triplex | 330,000 compounds, 0.44% hits | AID 485275 | inhibition, % at 10 µM;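 active = plate passing quality check with inhibition over a set limit, or well fluorescence over plate mean plus 4 SD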;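 also: Nile Red retained in pooled yeast measured as flow cytometry median fluorescence; higher means more Nile Red kept so more efflux inhibition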
Cneo AK release: Cryptococcus neoformans lysis via adenylate kinase release. C. neoformans lysis, adenylate kinase release luminescence, 4 h; normalised: neutral wells 0, clomiphene wells 100. lysis activity, % at 15 µM. 360,000 compounds, 0.2% hits;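 active = mean lysis activity across replicates of at least 80%, whatever share of replicates individually reach that level; inactive = mean lysis activity below 80%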
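Assay system: Cryptococcus neoformans yeast cells / Dosing: single-point compound dose / Timing: 4 h at 37 °C static, read 1 h later / Measured by: luminescence of released adenylate kinase using an AK detection reagent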
Statin myotox sup: suppressors of simvastatin-induced myotoxicity in C2C12 myotubes; ATP luminescence, 48 h; scaled: DMSO 0, geranylgeraniol control 100; rescue of ATP level, % at 7.49 µM; 330,000 compounds, 0.78% hits; AID 602340;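 active = mean ATP rescue above about 67%, or every replicate alone reaching that limit, limit read from the data, passing the limit was not always enough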;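 also: myotubes were challenged with 10 µM simvastatin during compound exposure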
Mot1-301 SUMO: inhibitors of SUMOylation pathway: yeast Mot1-301 growth rescue; growth rescue, % at 18.8 µM; 320,000 compounds, 1% hits; S. cerevisiae Mot1-301 growth rescue, ATP luminescence, 38.5C; percent above DMSO median, 100 means doubled;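 active = every valid replicate shows activation above 250% relative to neutral control wells; inactive = the rest, any valid replicate at or below 250%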
Each line names hits and unclear results; the compound was inactive in the other large screens.

COCCn1c(SCC(=O)NNC(=O)c2ccccc2)nc2ccccc2c1=O	none
Cc1ccc(C(C[N+](=O)[O-])c2c(-c3ccccc3O)[nH][nH]c2=O)cc1 (stereo not given)	Mot1-301 SUMO 272 (no result: Cneo AK release, Statin myotox sup)
C=C(C)COC(=O)c1ccccc1C(=O)OCC1(C)CO1 (stereo not given)	Statin myotox sup 98 (no result: Efflux pump inh, Mot1-301 SUMO)
COC(=O)c1cc(NC(=O)Cc2cc(OC)c(OC)c(OC)c2)cc(C(=O)OC)c1	none
COc1ccc(NC(=O)Nc2ccc3c(c2)C(=O)N([C@@H](C)CO)C[C@H](C)[C@@H](CN(C)S(=O)(=O)c2ccc(Cl)cc2)OCCCC[C@@H](C)O3)cc1	none (no result: Efflux pump inh, Statin myotox sup, Mot1-301 SUMO)
CC(C)(C)NC(=O)CCN(/N=C/c1ccccc1F)C1=NS(=O)(=O)c2ccccc21	Mot1-301 SUMO 311.8 (no result: Cneo AK release, Statin myotox sup)
CO[C@H]1CN(C)C(=O)c2cc(NC(=O)Nc3cccc(F)c3)ccc2OC[C@H](C)N(C)C[C@H]1C	Cneo AK release 103 (no result: Efflux pump inh, Mot1-301 SUMO)
CC(=O)Nc1ccc(NC2=Nc3ccccc3N3C2=Nc2c(c(C)nn2-c2ccccc2)C3c2ccccc2)cc1 (stereo not given)	none (no result: Statin myotox sup)
C(=N\N=C\c1cccnc1)/c1cccnc1	none (no result: Statin myotox sup)
CCCCNc1nc2c(-c3ccccc3)nnn2c2ccccc12	none (no result: Cneo AK release, Statin myotox sup)
Cc1noc2ncnc(Sc3ccc(Cl)cc3)c12	Statin myotox sup 134, Mot1-301 SUMO 324
C[C@H]1CN([C@@H](C)CO)C(=O)Cc2cc(NC(=O)Nc3ccccc3)ccc2O[C@H]1CN(C)Cc1ccc(Cl)c(Cl)c1	none (no result: Efflux pump inh, Mot1-301 SUMO)
CO[C@@H]1CN(C)C(=O)c2ccc(NS(=O)(=O)c3ccc(Cl)cc3)cc2OC[C@@H](C)N(C(=O)NC(C)C)C[C@H]1C	none (no result: Efflux pump inh, Mot1-301 SUMO)
O=C(NC1CCCC1)C(c1ccncc1)N(C(=O)c1csnn1)c1ccc(F)c(Cl)c1 (stereo not given)	none
COc1cc(Br)cc(C=Nc2cccc(C(F)(F)F)c2)c1O	Mot1-301 SUMO 326.3 (no result: Cneo AK release, Statin myotox sup)
COc1cc(OC)c(N(C)C(=O)c2cn(C)c(=O)c3cc(OC)c(OC)cc23)cc1Cl	Cneo AK release 126.6
Cc1[nH]nc(N)c1-c1ccc(Cl)cc1	Mot1-301 SUMO 287.1 (no result: Cneo AK release, Statin myotox sup)
O=c1c2ccccc2n(Cc2ccc(F)cc2)c(=O)n1C1CCCC1	Statin myotox sup 116
CCN1CCN(CC(O)COC(C)C)CC1 (stereo not given)	none
O=C(CSc1nnc(CNc2ccc(F)cc2)n1Cc1ccccc1)N1CCOCC1	Statin myotox sup 101.9
Cn1cnnc1SCC(=O)N1CCC(Cc2ccccc2)CC1	Statin myotox sup 99.4
Cc1cc(C)nc(SCc2n[nH]c(=S)n2C)n1	Statin myotox sup 91.9
O=C(COc1ccccc1)Nc1ccc(S(=O)(=O)N2CCCC2)cc1	Statin myotox sup 115.9 (no result: Mot1-301 SUMO)
Cc1cc2cc(CNC(=O)Cc3ccc([N+](=O)[O-])cc3)ccc2[nH]1	none
CC(C(Sc1ccccc1N)c1ccccc1)[N+](=O)[O-] (stereo not given)	Mot1-301 SUMO 746.6 (no result: Cneo AK release, Statin myotox sup)
COCCCn1c(Cc2csc(Nc3cccc(Cl)c3)n2)nnc1SCC(=O)OC	none
CC(C)(C)C1CCC(=NNC(=O)c2cc3c(s2)CCCC3)CC1 (stereo not given)	Mot1-301 SUMO 542 (no result: Statin myotox sup)
Nc1nc2c(s1)C(=O)CCC2	Statin myotox sup 90.5
O=C(Nc1nc2c(s1)CCCC2)c1ccc(Br)o1	Statin myotox sup 112.0
CCc1ccc(NC(=O)c2ccc3nc(N)sc3c2)cc1	none
O=C(Nc1ccccc1)NC1(C(=O)NCCCN2CCOCC2)CCCCC1	Statin myotox sup 102
COc1ccc(NC2CC(=O)N(c3cccc(C)c3)C2=O)cc1 (stereo not given)	none
CCc1cc(C(=O)N2CCCC(N3CCN(c4cccc(C(F)(F)F)c4)CC3)C2)n(C)n1 (stereo not given)	none
CCc1noc(C)c1C(=O)N(C)CC(=O)Nc1ccc(Cl)c(Cl)c1	none (no result: Cneo AK release)
Cc1cc(NC(=O)COC(=O)C2CCN(S(=O)(=O)c3c(Cl)cccc3Cl)CC2)no1	Statin myotox sup 109
NS(=O)(=O)c1ccc(CCNc2nc3c(-c4cccc(F)c4)nnn3c3ccccc23)cc1	Mot1-301 SUMO 546.2
Cc1nc2ccc(NC(=O)C3=NN(C)C(=O)CC3)cc2s1	none
Cc1oc2cc(O)cc(C)c2c(=O)c1-c1cnn(-c2ccccc2)c1	Statin myotox sup 89
C=CCn1c(=O)c(C(=O)NC2CC2)c(O)c2cc(OC)c(OC)cc21	none
O=C(/C=C/c1ccccc1)C1=C(O)C(=O)N(CCO)C1c1ccc2c(c1)OCO2 (stereo not given)	Statin myotox sup 115
COc1ccccc1-c1cn[nH]c(=S)n1	none
CCC(C)(C(=O)NC1CCCC1)N(Cc1cccs1)C(=O)c1ccc2c(c1)OCO2 (stereo not given)	none (no result: Cneo AK release, Statin myotox sup)
O=S(=O)(c1ccc2c(c1)OCCO2)N1CCN(Cc2ccc3c(c2)OCO3)CC1	none
Nc1nc2ccc(C(=O)Nc3ccccc3)cc2s1	Mot1-301 SUMO 281.8
C[C@H]1CN([C@@H](C)CO)C(=O)c2cc(C3=CCCCC3)cnc2O[C@H]1CN(C)C(=O)Cc1cccnc1	none (no result: Efflux pump inh, Mot1-301 SUMO)
CCC(=O)N1[C@@H]2c3ccc(C4=CCCC4)c(=O)n3C[C@H]1[C@H](CO)[C@H]2C(=O)N[C@H](C)c1ccccc1	none (no result: Efflux pump inh, Mot1-301 SUMO)
CCN1CCN(C(=O)CCn2c(=O)c3cccn3c3cccnc32)CC1	none
CS(=O)(=O)N1CCN(C(=O)CCC2CCCC2)CC1	Mot1-301 SUMO 332 (no result: Statin myotox sup)
CCC1CCCCN1C(=O)C1CC(c2cc(Cl)c(OC)cc2OC)=NO1 (stereo not given)	none
CCN(Cc1cc(=O)oc2cc(C)ccc12)c1ccccc1	none
CS(=O)(=O)c1ccc2nc(NC(=O)CN3CCC(Cc4ccccc4)CC3)sc2c1	Mot1-301 SUMO 294
C[C@@H]1CCCCO[C@H](CN(C)S(=O)(=O)c2ccc(Cl)cc2)[C@H](C)CN([C@@H](C)CO)C(=O)c2cc(NS(C)(=O)=O)ccc2O1	Statin myotox sup 163.0 (no result: Efflux pump inh, Mot1-301 SUMO)
COc1ccccc1/C=C/C(=O)NC(=S)Nc1ccccn1	none
COc1ccc(-n2c(Cc3cccn3C)nnc2SCC(=O)Nc2ccc(F)cc2F)cc1	none
C[C@@H]1CN([C@@H](C)CO)C(=O)CCCn2nncc2CO[C@@H]1CN(C)C(=O)Nc1ccccc1	none (no result: Efflux pump inh, Mot1-301 SUMO)
CCCN(CC(=O)Nc1ccccc1C)C(=O)c1ccc(S(=O)(=O)N2CCCC2)cc1	none
Cc1cccc(C(=O)N2CCC(n3nnc4cc(F)ccc43)CC2)c1	Statin myotox sup 133.5
CCC(=O)N1CC[C@@H]2[C@H]1c1cc(-c3cccc(OC)c3)ccc1N(C)[C@@H]2CO	none (no result: Efflux pump inh, Mot1-301 SUMO)
O=C(NC1CCCc2c1cnn2-c1cc(F)cc(F)c1)c1ccccn1 (stereo not given)	Efflux pump inh 5.3
O=C(N[C@H]1CCC(=O)N(CCSc2ccc(Br)cc2)CC1)OCc1ccccc1	none
O=C(COc1ccc2ccccc2c1)NNC(=O)Cc1cccc2ccccc12	Statin myotox sup 114.2
CC(C)c1ccc(C(=O)N/N=C/c2cccc(Cl)c2Cl)cc1	Statin myotox sup 113
CCOc1ccc(NC(=O)c2cc(S(=O)(=O)N3CCOCC3)cn2C)cc1	none
